# High-throughput results from PubChem BioAssay.
# In the library only some 2.7% were active in any assay of this set; here they are far more common.
# ARFGAP1 inh: inhibitors of rat ARFGAP1 GAP activity, primary screen, biochemical, fluorescence polarization, GDP tracer. hit rate 0.26% among 360,000. Arfgap1-stimulated ARF1 GTP hydrolysis, GDP FP detection. inhibition, % at 16.5 µM. ADP-ribosylation factor GTPase-activating protein 1 (Rattus norvegicus), Q62848;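 active = inhibition above a per-plate limit, mean inhibition of low control wells plus 3 SD, cut at about 25% in these data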;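 also: 0% = DMSO wells with enzyme and 100% = wells lacking Arfgap1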
# Target sequence (Q62848 1-136 limits assumed): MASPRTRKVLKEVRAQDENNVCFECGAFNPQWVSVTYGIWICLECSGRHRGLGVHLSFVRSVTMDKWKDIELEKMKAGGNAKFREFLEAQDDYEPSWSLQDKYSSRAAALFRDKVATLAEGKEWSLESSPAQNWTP
#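 Material: rat Arfgap1 catalytic domain, aa 1-136; also added: human ARF1(Δ1-17)-GTP substrate; compound dosing: one concentration, 16.5 µM, DMSO 1.26%; incubation: GTP hydrolysis reaction 2 h at 25 °C; measured by: Tracer-displacement fluorescence polarization with EDTA stop, 620/688 nm; evaluation: % inhibition from polarization; repeats: one replicate per compound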
# ASAP1 inh: inhibitors of human ASAP1 ArfGAP activity, primary screen, biochemical, fluorescence polarization | Arf-GAP with SH3 domain, ANK repeat and PH domain-containing protein 1 (Homo sapiens), … | ASAP1-stimulated ARF1 GTP hydrolysis, GDP FP detection | inhibition, % at 16.5 µM | hit rate 0.19% among 360,000; in the data active = inhibition above about 25%;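 also: 0% = vehicle with enzyme and substrate and 100% = no enzyme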
# pPAFAH FP inh: pPAFAH enzyme inhibitors, primary screen, biochemical, fluorescence polarization, human. Platelet-activating factor acetylhydrolase (Homo sapiens), Q13093. recombinant pPAFAH, FP-rhodamine probe fluorescence polarization. inhibition, % at 3.39 µM. hit rate 1.5% among 330,000. AID 463082, 2010;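 active = inhibition above the mean inhibition across the screen plus 3 SD, cut at about 25% in these data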;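 also: inhibitors block binding of the rhodamine activity-based probe so polarization drops; 0% = enzyme with DMSO and 100% = wells lacking pPAFAH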
# PAFAH1B3 inh: PAFAH1B3 enzyme inhibitors, primary screen, biochemical, fluorescence polarization, human. Platelet-activating factor acetylhydrolase IB subunit alpha1 (Homo sapiens), Q15102. recombinant PAFAH1B3, FP-rhodamine probe. inhibition, % at 3.39 µM. hit rate 0.28% among 340,000;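 active = inhibition above the screen-wide average of all tested compounds plus 3 SD, cut at about 25% in these data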;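 also: 0% = enzyme with DMSO only and 100% = wells lacking PAFAH1B3 protein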
# PAFAH2 inh: PAFAH2 enzyme inhibitors, primary screen, biochemical, fluorescence polarization, human; Platelet-activating factor acetylhydrolase 2, cytoplasmic (Homo sapiens), Q99487; hit rate 0.99% among 340,000; inhibition, % at 3.39 µM; recombinant PAFAH2, FP-rhodamine activity probe;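 active = inhibition above the mean over all tested compounds plus 3 SD, cut at about 30% in these data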;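 also: inhibitors block probe labeling of enzyme so polarization drops; 0% = enzyme with DMSO and 100% = wells lacking PAFAH2 protein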
# PAFAH1B2 inh: PAFAH1B2 enzyme inhibitors, primary screen, biochemical, fluorescence polarization, human. Platelet-activating factor acetylhydrolase IB subunit alpha2 (Homo sapiens), P68402. recombinant PAFAH1B2, FP-rhodamine activity probe. inhibition, % at 3.39 µM. hit rate 1.2% among 340,000. AID 492953, 2010;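 active = inhibition above the mean of all tested compounds plus 3 SD, cut at about 24% in these data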;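 also: 0% = enzyme with DMSO and 100% = wells lacking PAFAH1B2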
# Target sequence (P68402 whole entry, looked up): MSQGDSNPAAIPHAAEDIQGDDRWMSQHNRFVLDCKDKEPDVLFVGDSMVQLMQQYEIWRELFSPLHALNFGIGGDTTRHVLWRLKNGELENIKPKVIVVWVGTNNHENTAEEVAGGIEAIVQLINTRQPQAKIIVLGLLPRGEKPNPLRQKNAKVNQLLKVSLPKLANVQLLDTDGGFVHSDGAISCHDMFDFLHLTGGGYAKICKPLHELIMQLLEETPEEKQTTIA
# PAFAH2 confirm: PAFAH2 enzyme inhibitors, confirmation, biochemical, fluorescence polarization, human | shares compounds with PAFAH2 inh | recombinant PAFAH2, FP-rhodamine activity probe | inhibition, % at 3.39 µM | hit rate 65% among 2,300 | AID 493030, 2011;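 active = mean inhibition over three repeats above a set limit taken from the earlier primary screen, cut at about 30% in these data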;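 also: inhibitor blocks binding of rhodamine activity probe so polarization falls; 0% = enzyme with DMSO and 100% = wells lacking PAFAH2 protein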
# The depositor's hits bear a star; x = no result shown.
SMILES,ARFGAP1 inh,ASAP1 inh,pPAFAH FP inh,PAFAH1B3 inh,PAFAH2 inh,PAFAH1B2 inh,PAFAH2 confirm
C=CCOc1ccc(/C=C/C(=O)OCC(=O)NCc2ccco2)cc1,-13.9,-9.0,5.5,7.9,46.1*,-0.3,36.3*
COc1cc([N+](=O)[O-])ccc1-c1ccc(/C=C2\C(=O)ON=C2c2ccccc2)o1,-0.4,11.4,x,6.3,29.8*,7.8,17.6
CC(NC(=O)c1ccc(N(C)C)cc1)C1CC2CCC1C2 (stereo not drawn),1.5,-3.1,x,0.2,46.1*,11.8,32.7*
Nc1ccc(NC(=O)c2ccccc2)c2c1C(=O)c1ccccc1C2=O,1.8,-8.4,2.0,3.3,-3.1,-3.4,x
O=C(CCC(NC(=O)OCc1ccccc1)C(=O)OCC(=O)N1CCCCC1)OCC(=O)N1CCCCC1 (stereo not drawn),12.3,5.9,3.1,6.7,53.2*,5.5,47.8*
Cc1ccccc1NS(=O)(=O)c1ccc(Cl)cc1,8.7,11.6,9.9,3.9,0.8,-0.6,x
O=C(COC(=O)CC(NC(=O)c1ccccc1Cl)c1ccccc1)Nc1cccc(F)c1 (stereo not drawn),-6.9,4.6,8.2,-9.9,81.7*,5.3,76.5*
Cc1c(Cl)cnc(NC(=O)COC(=O)CCC(=O)c2cccs2)c1Cl,0.1,0.3,x,-2.5,-0.1,3.5,x
O=C(O)CN1C(=O)/C(=C\c2cc(Br)ccc2OCc2ccc(Cl)cc2)SC1=S,-18.0,-12.7,x,9.0,31.6*,20.5,20.0
O=C(COC(=O)CC1CCCC1)Nc1ccccc1[N+](=O)[O-],3.5,-9.8,15.2,2.0,56.7*,-1.8,51.1*
CCN(c1ccccc1)S(=O)(=O)c1ccc(Cl)c(NC(=O)COC(=O)c2ccc(Cl)c(N)c2)c1,-8.2,2.8,18.7,6.1,40.2*,8.1,19.9
O=C(COC(=O)c1ccccc1SCC(=O)N1CCCC1)NC1CCCCC1,-7.5,-2.2,3.5,4.3,82.5*,1.7,73.3*
CC1CCCCN1C(=O)/C(=C\c1ccccc1)c1ccccc1 (stereo not drawn),-24.4,1.8,-4.3,4.7,38.0*,7.8,9.4
COCCCn1c(=O)c2ccccc2n(Cc2ccccc2)c1=O,-5.2,11.6,1.9,6.1,3.7,2.5,x
COc1cc(/C=C/C(=O)OCC(=O)N2CCc3ccccc3C2)ccc1O,-11.0,0.9,7.6,8.4,35.0*,-0.1,35.5*
CCN(C(=O)CSc1ccc2c(c1)OCCO2)C1CCS(=O)(=O)C1 (stereo not drawn),2.5,0.1,0.9,7.5,-2.9,0.6,x
ON1C(c2ccc(Cl)cc2Cl)N(O)[C@H]2CCCC[C@H]21 (stereo partly drawn),4.7,2.0,1.4,5.2,11.9,12.6,x
COc1ccc(N2C(=O)c3n[nH]c(C)c3C2c2ccccc2)cc1 (stereo not drawn),3.1,3.2,x,x,x,x,x
Nc1cc2ccccc2cc1NS(=O)(=O)N1CCCCC1,-1.8,1.4,x,x,x,x,x
COc1cc(/C=C/C(=O)OCC(=O)Nc2cc(S(=O)(=O)N(C)C)ccc2Cl)ccc1O,0.8,-3.6,8.2,-1.2,60.3*,1.9,59.5*
Cc1ccc(S(=O)(=O)N2CCOCC2)cc1C(=O)OCC(=O)Nc1ccc2c(c1)OCO2,8.7,-9.4,3.9,8.4,37.3*,2.9,22.8
O=C(OCC(=O)N1CCCCC1)c1ccccc1SCC(=O)N1CCCCC1,2.3,7.2,6.3,2.8,3.4,3.1,x
